In ChEMBL document CHEMBL4411315, “Discovery of Novel Dual Histone Deacetylase and Mammalian Target of Rapamycin Target Inhibitors as a Promising Strategy for Cancer Therapy” (J Med Chem, 2019):

How the values were obtained:
HCT-116 = assay: Antiproliferative activity against human HCT116 cells after 72 hrs by MTT assay; type: functional, cell-based; settings: HCT-116, 72 h
Raji = assay: Antiproliferative activity against human Raji cells after 72 hrs by MTT assay; type: functional, cell-based
How it was run: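 Log-phase cells were plated at 10000-15000 per well and exposed to serial concentrations after 24 h for 72 h. Read-out was MTT for 1-3 h, then 20% SDS overnight and absorbance at 570 nm. IC50 was calculated from growth versus untreated control, as mean ± SEM of at least three independent experiments.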

MCF7 = assay: Antiproliferative activity against human MCF7 cells after 72 hrs by MTT assay; type: functional, cell-based; settings: MCF7, 72 h
MM1.S = assay: Antiproliferative activity against human MM1S cells after 72 hrs by MTT assay; type: functional, cell-based
[1] = target: T1, PI3-kinase p110-alpha/p85-alpha (Homo sapiens) (UniProt P27986+P42336); assay: Inhibition of recombinant human full length N-terminal His-tagged/untagged p110alpha/p85alpha expressed in baculovirus expression system at 500 nM using PIP2 as substrate after 1 hr by Kinase-Glo reagent-based assay relative to control
[2] = target: T2, Serine/threonine-protein kinase mTOR (Homo sapiens, UniProt P42345); assay: Inhibition of recombinant N-terminal FLAG-tagged human mTOR (1362 to end residues) at 500 nM using ULight-4E-BP1 (Thr37/46) peptide as substrate after 1 hr by fluorescence assay relative to control
Histone deacetylase 1 = Histone deacetylase 1 (Homo sapiens, UniProt Q13547); assay: Inhibition of recombinant full length HDAC1 (unknown origin) using Ac-peptide-AMC as substrate preincubated for 15 mins followed by substrate addition and measured after 1 hr by fluorescence assay
Sequence of Histone deacetylase 1 (Q13547 whole entry): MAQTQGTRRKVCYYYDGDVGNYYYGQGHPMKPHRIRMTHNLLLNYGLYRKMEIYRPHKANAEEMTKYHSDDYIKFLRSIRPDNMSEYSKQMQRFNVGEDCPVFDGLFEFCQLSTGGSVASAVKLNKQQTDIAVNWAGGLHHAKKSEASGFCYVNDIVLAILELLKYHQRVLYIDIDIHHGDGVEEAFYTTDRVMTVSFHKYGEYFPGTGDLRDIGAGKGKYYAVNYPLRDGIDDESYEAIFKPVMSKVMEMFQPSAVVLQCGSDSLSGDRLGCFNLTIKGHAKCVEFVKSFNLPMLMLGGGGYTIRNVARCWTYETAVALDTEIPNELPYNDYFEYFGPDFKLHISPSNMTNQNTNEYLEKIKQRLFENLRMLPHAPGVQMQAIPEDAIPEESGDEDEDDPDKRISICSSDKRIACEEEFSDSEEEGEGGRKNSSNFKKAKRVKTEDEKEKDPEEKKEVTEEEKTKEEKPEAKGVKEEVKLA

Histone deacetylase 2 = Histone deacetylase 2 (Homo sapiens, UniProt Q92769); assay: Inhibition of recombinant full length human HDAC2 expressed in baculovirus expression system using Ac-peptide-AMC as substrate preincubated for 15 mins followed by substrate addition and measured after 1 hr by fluorescence assay
Sequence of Histone deacetylase 2 (Q92769 whole entry): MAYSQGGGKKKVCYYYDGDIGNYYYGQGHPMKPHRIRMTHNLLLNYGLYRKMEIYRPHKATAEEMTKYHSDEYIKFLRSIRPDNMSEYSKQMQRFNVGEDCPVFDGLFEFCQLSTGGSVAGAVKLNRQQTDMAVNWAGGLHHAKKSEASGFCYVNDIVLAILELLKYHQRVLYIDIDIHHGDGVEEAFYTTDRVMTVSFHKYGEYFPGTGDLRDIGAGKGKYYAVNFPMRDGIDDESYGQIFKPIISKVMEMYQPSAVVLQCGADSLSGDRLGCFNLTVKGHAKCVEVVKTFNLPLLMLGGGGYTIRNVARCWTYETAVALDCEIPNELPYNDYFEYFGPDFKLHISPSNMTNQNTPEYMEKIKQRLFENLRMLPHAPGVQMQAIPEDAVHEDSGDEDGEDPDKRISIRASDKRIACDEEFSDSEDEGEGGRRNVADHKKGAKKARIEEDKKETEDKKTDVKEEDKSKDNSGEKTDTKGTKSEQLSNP

Histone deacetylase 3 = Histone deacetylase 3 (Homo sapiens, UniProt O15379); assay: Inhibition of recombinant full length HDAC3 (unknown origin) using Ac-peptide-AMC as substrate preincubated for 15 mins followed by substrate addition and measured after 1 hr by fluorescence assay
Sequence of Histone deacetylase 3 (O15379 whole entry): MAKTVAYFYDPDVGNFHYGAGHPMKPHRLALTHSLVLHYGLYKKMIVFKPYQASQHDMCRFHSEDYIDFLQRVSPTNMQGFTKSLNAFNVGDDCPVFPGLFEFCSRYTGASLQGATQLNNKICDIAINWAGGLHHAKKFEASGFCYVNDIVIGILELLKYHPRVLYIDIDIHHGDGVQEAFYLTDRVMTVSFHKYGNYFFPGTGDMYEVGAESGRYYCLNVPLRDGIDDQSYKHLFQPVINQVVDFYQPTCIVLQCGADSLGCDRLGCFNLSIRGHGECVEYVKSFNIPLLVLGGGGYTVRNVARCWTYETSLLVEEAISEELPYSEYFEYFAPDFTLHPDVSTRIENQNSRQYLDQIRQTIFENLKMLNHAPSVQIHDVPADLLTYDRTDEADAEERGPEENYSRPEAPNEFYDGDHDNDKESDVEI

Histone deacetylase 8 = Histone deacetylase 8 (Homo sapiens, UniProt Q9BY41); assay: Inhibition of recombinant full length C-terminal His-tagged human HDAC8 expressed in baculovirus expression system using Ac-peptide-AMC as substrate preincubated for 15 mins followed by substrate addition and measured after 1 hr by fluorescence assay
Sequence of Histone deacetylase 8 (Q9BY41 whole entry): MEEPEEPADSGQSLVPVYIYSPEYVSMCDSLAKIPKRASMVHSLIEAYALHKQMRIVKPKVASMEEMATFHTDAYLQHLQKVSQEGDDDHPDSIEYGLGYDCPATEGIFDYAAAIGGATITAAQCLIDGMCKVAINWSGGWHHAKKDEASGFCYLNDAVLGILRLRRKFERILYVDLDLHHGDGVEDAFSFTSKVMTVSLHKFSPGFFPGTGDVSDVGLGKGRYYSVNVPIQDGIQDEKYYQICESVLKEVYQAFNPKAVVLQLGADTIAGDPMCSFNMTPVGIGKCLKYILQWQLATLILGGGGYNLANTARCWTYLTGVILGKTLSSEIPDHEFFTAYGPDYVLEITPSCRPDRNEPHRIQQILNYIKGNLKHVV

[3] = target: Protein deacetylase HDAC6 (Homo sapiens, UniProt Q9UBN7); assay: Inhibition of recombinant full length HDAC6 (unknown origin) using Ac-peptide-AMC as substrate preincubated for 15 mins followed by substrate addition and measured after 1 hr by fluorescence assay
Sequence of Protein deacetylase HDAC6 (Q9UBN7 whole entry): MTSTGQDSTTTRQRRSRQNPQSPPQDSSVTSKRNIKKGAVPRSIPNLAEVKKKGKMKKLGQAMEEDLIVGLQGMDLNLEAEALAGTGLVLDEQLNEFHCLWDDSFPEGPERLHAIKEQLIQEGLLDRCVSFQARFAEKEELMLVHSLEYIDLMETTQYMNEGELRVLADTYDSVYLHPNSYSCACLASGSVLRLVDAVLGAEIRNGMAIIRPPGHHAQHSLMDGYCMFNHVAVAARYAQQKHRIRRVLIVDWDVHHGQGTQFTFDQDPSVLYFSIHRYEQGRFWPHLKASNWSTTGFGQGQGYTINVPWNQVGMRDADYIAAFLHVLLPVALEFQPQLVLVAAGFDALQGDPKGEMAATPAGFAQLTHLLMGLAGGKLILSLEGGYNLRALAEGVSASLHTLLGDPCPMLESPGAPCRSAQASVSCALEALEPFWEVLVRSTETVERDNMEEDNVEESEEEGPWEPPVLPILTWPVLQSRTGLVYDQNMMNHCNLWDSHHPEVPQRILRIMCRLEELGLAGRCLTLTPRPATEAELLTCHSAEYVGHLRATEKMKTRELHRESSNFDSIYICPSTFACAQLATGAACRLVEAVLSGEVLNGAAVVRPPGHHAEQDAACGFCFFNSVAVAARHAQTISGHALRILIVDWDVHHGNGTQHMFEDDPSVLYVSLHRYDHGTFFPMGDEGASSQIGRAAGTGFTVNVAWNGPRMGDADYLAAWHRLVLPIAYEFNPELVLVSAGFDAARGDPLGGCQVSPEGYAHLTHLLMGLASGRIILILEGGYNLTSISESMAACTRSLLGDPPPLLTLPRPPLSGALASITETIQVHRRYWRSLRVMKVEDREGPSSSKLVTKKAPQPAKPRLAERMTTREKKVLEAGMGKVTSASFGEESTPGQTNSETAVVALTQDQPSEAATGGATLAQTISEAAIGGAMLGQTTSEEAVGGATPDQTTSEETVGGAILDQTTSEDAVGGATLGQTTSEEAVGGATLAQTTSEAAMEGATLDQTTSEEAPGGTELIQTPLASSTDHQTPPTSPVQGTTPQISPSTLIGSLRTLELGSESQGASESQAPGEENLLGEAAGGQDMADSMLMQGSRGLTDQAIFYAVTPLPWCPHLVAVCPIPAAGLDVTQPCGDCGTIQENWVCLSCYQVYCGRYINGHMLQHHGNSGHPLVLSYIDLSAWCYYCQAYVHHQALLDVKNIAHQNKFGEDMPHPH

[4] = target: Polyamine deacetylase HDAC10 (Homo sapiens, UniProt Q969S8); assay: Inhibition of recombinant full length N-terminal FLAG-tagged human HDAC10 expressed in baculovirus infected sf9 cells using Ac-peptide-AMC as substrate preincubated for 15 mins followed by substrate addition and measured after 1 hr by fluorescence assay
Sequence of Polyamine deacetylase HDAC10 (Q969S8 whole entry): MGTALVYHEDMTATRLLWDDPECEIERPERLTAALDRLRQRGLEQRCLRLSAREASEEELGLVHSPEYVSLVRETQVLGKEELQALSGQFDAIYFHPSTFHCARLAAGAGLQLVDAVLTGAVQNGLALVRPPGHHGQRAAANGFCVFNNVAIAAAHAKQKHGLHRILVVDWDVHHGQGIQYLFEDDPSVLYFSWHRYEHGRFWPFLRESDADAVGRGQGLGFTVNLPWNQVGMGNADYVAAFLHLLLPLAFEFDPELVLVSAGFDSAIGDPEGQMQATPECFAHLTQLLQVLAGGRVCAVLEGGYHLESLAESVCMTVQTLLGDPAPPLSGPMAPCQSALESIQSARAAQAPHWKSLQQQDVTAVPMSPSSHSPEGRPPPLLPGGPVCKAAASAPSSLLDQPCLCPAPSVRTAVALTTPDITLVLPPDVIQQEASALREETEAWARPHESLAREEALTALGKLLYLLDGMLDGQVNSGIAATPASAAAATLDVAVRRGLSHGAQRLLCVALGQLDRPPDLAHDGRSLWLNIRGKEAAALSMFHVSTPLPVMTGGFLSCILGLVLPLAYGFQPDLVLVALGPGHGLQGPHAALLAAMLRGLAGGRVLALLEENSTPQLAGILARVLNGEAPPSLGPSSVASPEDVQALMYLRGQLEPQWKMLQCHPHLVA

[5] = target: T2, Serine/threonine-protein kinase mTOR; assay: Inhibition of recombinant N-terminal FLAG-tagged human mTOR (1362 to end residues) using ULight-4E-BP1 (Thr37/46) peptide as substrate after 1 hr by fluorescence assay
How it was run: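 mTOR enzyme, ATP, compound and ULight-4E-BP1 (Thr37/46) peptide in kinase buffer were incubated 1 h at room temperature. EDTA quench plus Eu-anti-phospho-4E-BP1 antibody was added and equilibrated 1 h. TR-FRET was read at excitation 320 or 340 nm and emission 665 nm. Curves were fitted, and values are means of at least two experiments.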

MV4-11 = assay: Antiproliferative activity against human MV4-11 cells after 72 hrs by MTT assay; type: functional, cell-based; settings: MV4-11, 72 h
OCI-AML2 = assay: Antiproliferative activity against human OCI-AML2 cells after 72 hrs by MTT assay; type: functional, cell-based; settings: OCI-AML2, 72 h
OCI-AML-3 = assay: Antiproliferative activity against human OCI-AML3 cells after 72 hrs by MTT assay; type: functional, cell-based; settings: OCI-AML-3, 72 h
[6] = target: T1, PI3-kinase p110-alpha/p85-alpha (Homo sapiens); assay: Inhibition of recombinant human full length N-terminal His-tagged/untagged p110alpha/p85alpha expressed in baculovirus expression system at 1000 nM using PIP2 as substrate after 1 hr by Kinase-Glo reagent-based assay relative to control
How it was run: (§1)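 PI3Kα (p110α/p85α) incubated with PIP2 substrate and ATP in kinase buffer for 1 h at room temperature. Kinase-Glo reagent was then added for 15 min before luminescence read-out. Inhibition rate at 100 or 1000 nM is the mean of at least two experiments.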

[7] = target: T1, PI3-kinase p110-alpha/p85-alpha (Homo sapiens); assay: Inhibition of recombinant human full length N-terminal His-tagged/untagged p110alpha/p85alpha expressed in baculovirus expression system at 100 nM using PIP2 as substrate after 1 hr by Kinase-Glo reagent-based assay relative to control; how it was run: as §1

| IC50 (HCT-116) | IC50 (Raji) | IC50 (MCF7) | IC50 (MM1.S) | inhibition [1] | inhibition [2] | IC50 (Histone deacetylase 1) | IC50 (Histone deacetylase 2) | IC50 (Histone deacetylase 3) | IC50 (Histone deacetylase 8) | IC50 [3] | IC50 [4] | IC50 [5] | IC50 (MV4-11) | IC50 (OCI-AML2) | IC50 (OCI-AML-3) | inhibition [6] | inhibition [7] | SMILES |
| --- | --- | --- | --- | --- | --- | --- | --- | --- | --- | --- | --- | --- | --- | --- | --- | --- | --- | --- |
| 7.1 nM | 7.1 nM | 63.7 nM | 18.9 nM | 16% | 95% | 0.21 nM | 1.6 nM | 4.21 nM | 35.7 nM | 2.43 nM | 1.43 nM | 40 nM |  |  |  |  |  | Nc1ccc(-c2nc(N3CCOCC3)c3cnn(CCCCCCC(=O)NO)c3n2)cc1 |
| 42.9 nM | 34.8 nM |  | 52.1 nM |  |  |  |  |  |  |  |  | 3.1 nM | 5.86 nM | 3.97 nM | 8.01 nM | 83.4% | 69.3% | CCN1CCN(C(=O)Nc2ccc(-c3nc(N4CCOCC4)c4cnn(CCCCCCC(=O)NO)c4n3)cc2)CC1 |
